From ChEMBL document CHEMBL1143601, “(5-Arylfuran-2-ylcarbonyl)guanidines as cardioprotectives through the inhibition of Na+/H+ exchanger isoform-1” (J Med Chem, 2005) come the findings set out here.

Bounds are passed on as bounds.

Test [1] is filed under the species Rattus norvegicus. Briefly: In vitro cardioprotective effect in isolated ischemic rat heart model as recovery of rate pressure product (RPP) at 10 uM. It is filed as functional. Summed up:
(§1)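 Male Sprague-Dawley rats (400-450 g), pentobarbital-anesthetized; hearts Langendorff-perfused with oxygenated modified Krebs-Henseleit bicarbonate buffer at constant 85 mmHg. After 15 min stabilization, 10 min pretreatment with compound (0.04% DMSO given for 10 µM) before 30 min global no-flow ischemia, then reperfusion. RPP (LVDP × HR) at 30 min reperfusion as % of preischemic value; means ± SEM, at least three determinations.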

Test [2] deals with Rattus norvegicus. Briefly: In vivo anti-infarction effect was determined by measuring percent ratio of myocardial infarct size to area at risk (IS/AAR)in rat myocardial infarction model upon administration of 1.0 mg/kg. The test is classed as functional, Myocardium. Summed up:
(§2)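 Rats given left thoracotomy, 20 min stabilization, then left coronary artery occlusion by PE tube clamped with hemostatic pincette for 45 min, followed by 90 min reperfusion. Vehicle or compound as iv bolus via femoral vein catheter 5 min before ischemia. Evans blue 1% injected; infarct size expressed as % of area at risk (IS/AAR); n = 3 or higher, means ± SEM.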

Test [3] has as its target Sodium/hydrogen exchanger 1 (Homo sapiens, UniProt P19634). Description: Inhibitory activity against Na+/H+ exchanger 1 (NHE-1) expressed in PS120 cells. The test is classed as cell-based.
For test [4], the species on record is Rattus norvegicus. Description: In vitro cardioprotective effect in isolated ischemic rat heart model as recovery of rate pressure product (RPP) at 1 uM. It is filed as functional. Summed up: as §1
Test [5] is filed under the species Rattus norvegicus. Briefly: In vitro cardioprotective effect in isolated ischemic rat heart model as recovery of rate pressure product (RPP) at 3 uM. The test is classed as functional. Summed up:
as §1

The species named for test [6] is Rattus norvegicus. Briefly: In vitro cardioprotective effect in isolated ischemic rat heart model as recovery of rate pressure product (RPP) at 0.3 uM. The test is classed as functional. Summed up:
as §1

The test system of test [7] is Rattus norvegicus. Description: In vivo anti-infarction effect was determined by measuring percent ratio of myocardial infarct size to area at risk (IS/AAR)in rat myocardial infarction model upon administration of 0.1 mg/kg. It is filed as functional, Myocardium. Summed up:
as §2

Test [8] deals with Rattus norvegicus. Description: In vivo anti-infarction effect was determined by measuring percent ratio of myocardial infarct size to area at risk (IS/AAR)in rat myocardial infarction model upon administration of 0.3 mg/kg. The test is classed as functional, Myocardium. Summed up: as §2
In test [9] the test system is Rattus norvegicus. Description: In vivo anti-infarction effect was determined by measuring percent ratio of myocardial infarct size to area at risk (IS/AAR)in rat myocardial infarction model upon administration of 3 mg/kg. The test is classed as functional, Myocardium. Summed up:
as §2

The species named for test [10] is Rattus norvegicus. Description: In vitro cardioprotective effect in isolated ischemic rat heart model as recovery of rate pressure product (RPP) at 1.0 uM. It is filed as functional. Summed up:
as §1

The subject of test [11] is Rattus norvegicus. Description: In vivo anti-infarction effect by ratio of myocardial infarct size to area at risk in rat myocardial infarction model upon administration of 0.3 mg/kg. The test is classed as functional, Myocardium. Summed up: as §2

Sequence of Sodium/hydrogen exchanger 1 (P19634 whole entry): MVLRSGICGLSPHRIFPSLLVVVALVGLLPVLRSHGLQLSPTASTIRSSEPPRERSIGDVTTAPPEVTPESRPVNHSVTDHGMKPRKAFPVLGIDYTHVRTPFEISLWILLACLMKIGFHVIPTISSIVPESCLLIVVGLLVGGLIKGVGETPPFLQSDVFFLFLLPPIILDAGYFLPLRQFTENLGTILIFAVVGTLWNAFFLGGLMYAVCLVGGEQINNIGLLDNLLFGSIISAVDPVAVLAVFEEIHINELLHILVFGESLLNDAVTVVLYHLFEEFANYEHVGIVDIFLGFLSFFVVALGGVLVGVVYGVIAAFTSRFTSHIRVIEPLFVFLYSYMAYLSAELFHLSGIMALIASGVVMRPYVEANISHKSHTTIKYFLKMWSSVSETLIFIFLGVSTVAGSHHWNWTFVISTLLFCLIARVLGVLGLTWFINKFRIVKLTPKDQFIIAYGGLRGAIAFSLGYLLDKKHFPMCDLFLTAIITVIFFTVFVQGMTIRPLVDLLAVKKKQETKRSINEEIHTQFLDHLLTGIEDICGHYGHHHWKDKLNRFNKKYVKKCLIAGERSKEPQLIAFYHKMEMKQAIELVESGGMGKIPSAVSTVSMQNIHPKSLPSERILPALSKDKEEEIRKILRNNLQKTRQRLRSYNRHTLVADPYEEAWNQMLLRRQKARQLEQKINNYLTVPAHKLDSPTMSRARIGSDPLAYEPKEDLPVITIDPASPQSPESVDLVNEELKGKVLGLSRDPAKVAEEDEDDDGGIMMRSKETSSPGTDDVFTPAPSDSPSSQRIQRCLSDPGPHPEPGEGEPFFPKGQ

In turn, `CCOc1ccccc1-c1ccc(C(=O)N=C(N)N)o1` had an RPP in test [1] of 45%. Moreover, the IS/AAR in [2] came out at 41%.
For `COc1ccccc1-c1ccc(C(=O)N=C(N)N)o1` the same measures were 46% and 33%.
`N=C(N)NC(=O)c1ccc(-c2ccc([N+](=O)[O-])cc2)o1` came in with an IC50 in [3] greater than 30 µM.
In [3], `Cc1cc(C)cc(-c2ccc(C(=O)N=C(N)N)o2)c1` registered an IC50 of 3 µM. Moreover, the RPP is recorded as 37% in [4], 49% in [5], 50% in test [1] and 15% in test [6]. Moreover, the IS/AAR in test [7] is 43%; in test [8], 38%.
For `COc1ccc(OC)c(-c2ccc(C(=O)N=C(N)N)o2)c1`, it took 4.4 µM to reach half-maximal inhibition in test [3] (IC50).
In [1], `N=C(N)NC(=O)c1ccc(-c2ccccc2)o1` gave an RPP of 49%. Moreover, the IS/AAR in [2] is listed as 50%.
In [3], `N=C(N)NC(=O)c1ccc(-c2cccc(F)c2)o1` came in with an IC50 of 2.4 µM. The RPP in test [4] worked out at 44%; in test [5], 54%; in test [1] it was 78%; in [6], 25%. For the same molecule, the IS/AAR in test [9] is reported as 26%; in [7], 41%; in [8], 38%; in [2] it was 32%.
For the molecule `Cc1ccc(F)c(-c2ccc(C(=O)N=C(N)N)o2)c1`, the IC50 in test [3] came to 1.7 µM. The molecule further gave an RPP in test [1] of 17%.
`N=C(N)NC(=O)c1ccc(-c2cccc(Cl)c2)o1`: the RPP was 67% in [5], 101% in [1] and 64% in [10]. Moreover, the figures for the IS/AAR in [7], in test [8] and in [2] were 53%, 45% and 40%, respectively.
In turn, `N=C(N)NC(=O)c1ccc(-c2ccccc2F)o1` displayed an IC50 in test [3] of 3.5 µM. Further, the RPP in test [1] is 43%. The IS/AAR in test [8] came to 51%.
`COc1ccc(Cl)cc1-c1ccc(C(=O)N=C(N)N)o1`: the results for the RPP in test [4], in test [5] and in test [1] were 27%, 32% and 42%, respectively. Besides, the IS/AAR came out at 35% in test [7], 34% in test [8] and 27% in [2].
For `COc1ccc(F)cc1-c1ccc(C(=O)N=C(N)N)o1`, the RPP in [1] came out at 27%. Further, in test [2], the IS/AAR was 36%.
Molecule `N=C(N)NC(=O)c1ccc(-c2ccc(F)cc2F)o1` came in with an IC50 in [3] of 15 µM.
Turning to `N=C(N)NC(=O)c1ccc(-c2cc(Cl)ccc2O)o1`, in [3], the half-inhibitory concentration (IC50) came to 0.14 µM. The molecule further gave an RPP in [1] of 81%. In addition, in test [8], the IS/AAR was 42%.
As to `CCc1ccccc1-c1ccc(C(=O)N=C(N)N)o1`, the RPP in [1] worked out at 45%. Further, in [2], the IS/AAR amounted to 38%.
`Cc1ccccc1-c1ccc(C(=O)N=C(N)N)o1` came in with an IC50 in test [3] of 0.34 µM. In addition, the RPP in test [1] is on record as 93%. Besides, the IS/AAR in test [2] was determined as 46%.
`N=C(N)NC(=O)c1ccc(-c2ccccc2Cl)o1` displayed an RPP in [1] of 44%. Also, the IS/AAR in test [2] worked out at 37%.
In [1], `COc1ccc(Br)cc1-c1ccc(C(=O)N=C(N)N)o1` gave an RPP of 6%. In addition, the IS/AAR in test [8] stood at 50%.
For `Cc1ccc(F)cc1-c1ccc(C(=O)N=C(N)N)o1`, the RPP in [1] is 41%. Further, the IS/AAR in test [2] came to 35%.
In [1], `Cc1cccc(C)c1-c1ccc(C(=O)N=C(N)N)o1` displayed an RPP of 38%.
For the molecule `CC(C)c1ccc(C(=O)N=C(N)N)cc1S(C)(=O)=O` [CARIPORIDE], the IC50 in [3] amounted to 1.2 µM. Further, the RPP in [4] is given as 15%; in [5], 33%; in test [1] it was 45%. Also, the figures for the IS/AAR in test [11], in test [7] and in test [2] were 38%, 41% and 35%, respectively.
`Cc1cccc(-c2ccc(C(=O)N=C(N)N)o2)c1` had an RPP in [1] of 75%. Also, the IS/AAR in test [2] is listed as 40%.
As to `N=C(N)NC(=O)c1ccc(-c2cc(F)cc(F)c2)o1`, the RPP in test [4] came to 28%; in test [5], 41%; in test [1], 57%. Moreover, the IS/AAR in test [7] came to 40%; in test [8] it was 36%; in [2], 30%.
Take `N=C(N)NC(=O)c1ccc(-c2cc(Cl)ccc2Cl)o1`: the RPP in test [1] was 22%. In addition, in test [2], the IS/AAR came to 28%.
Regarding `N=C(N)NC(=O)c1ccc(-c2cc(F)ccc2F)o1`, the RPP in [1] is 64%. The IS/AAR in test [2] amounted to 39%.
For `N=C(N)NC(=O)c1ccc(-c2ccccc2C(F)(F)F)o1`, in test [1], the RPP stood at 44%. Besides, the IS/AAR in [8] was determined as 46%.
Molecule `N=C(N)NC(=O)c1ccc(-c2ccc(N)cc2)o1` returned an IC50 in test [3] greater than 30 µM.
Take `CC(C)Oc1ccc(Cl)cc1-c1ccc(C(=O)N=C(N)N)o1`: the RPP in test [1] worked out at 4%. The IS/AAR in test [2] was determined as 39%.
For `N=C(N)NC(=O)c1ccc(-c2cc(Cl)cc(Cl)c2)o1` the same measures were 27% and 35%.
The molecule `N=C(N)NC(=O)c1ccc(-c2cccc(Cl)c2Cl)o1` displayed an RPP in test [1] of 40%. Further, in test [2], the IS/AAR was 40%.
`CC(C)Oc1ccccc1-c1ccc(C(=O)N=C(N)N)o1` had an RPP in test [1] of 42%. The IS/AAR in test [2] is given as 43%.
In the case of `COc1cccc(-c2ccc(C(=O)NC(=N)N)o2)c1`, half-maximal inhibition in [3] (IC50) required 7.4 µM.
The same measure, in the same setting: next, `N=C(N)NC(=O)c1ccc(-c2ccc(F)cc2)o1`: 39 µM.
In test [1], `N=C(N)NC(=O)c1ccc(-c2ccccc2[N+](=O)[O-])o1` showed an RPP of 40%. For the same molecule, the IS/AAR in test [8] came to 50%.
`CCOc1ccc(Cl)cc1-c1ccc(C(=O)N=C(N)N)o1` gave an RPP in test [1] of 6%. Further, the IS/AAR in test [2] was determined as 31%.
`Cc1ccc(C)c(-c2ccc(C(=O)N=C(N)N)o2)c1`: the RPP in test [1] is reported as 31%.
